KCNK9 inh: KCNK9 potassium channel inhibitors, primary screen, HEK293 cells, thallium flux. FluxOR thallium flux fluorescence; stronger effect = lower value. AID 488922, 2010. B-score at 10 µM. actives 1.2% (n = 310,000). Potassium channel subfamily K member 9 (Homo sapiens), Q9NPC2;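 active = ratio B-score over 3 SD below the library mean, with starting fluorescence within 5 SD of its mean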;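 also: negative B-score means less thallium flux so channel inhibition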
KCNQ1 inh: inhibitors of human KCNQ1 channel, primary screen, cell-based, thallium flux, high-throughput; Potassium voltage-gated channel subfamily KQT member 1 (Homo sapiens), P51787; CHO-K1 KCNQ1, FluxOR thallium flux fluorescence; stronger effect = higher value; B-score at 10 µM; actives 1.3% (n = 310,000);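 active = compounds whose thallium flux B-score, printed positive for inhibition, exceeds three library SD while starting fluorescence stays within three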;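 also: channel opened by potassium depolarization with thallium stimulus after 20 min compound exposure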
Kir21 inh: inhibitors of mouse Kir2.1 inward-rectifier potassium channel | Inward rectifier potassium channel 2 (Mus musculus), P35561 | actives 0.85% (n = 310,000) | B-score at 10 µM | HEK293-Kir2.1, FluxOR thallium flux fluorescence; stronger effect = lower value | AID 1672, 2009;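 active = fluorescence ratio B-score at or below minus 3 SD of library scores, with starting-brightness B-score within 2 SD, cut at about -4.2 in these data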;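 also: channel flux triggered by added potassium and thallium sulfate stimulus; B-score of peak minus minimum fluorescence over baseline after thallium stimulus; more negative B-score means stronger Kir2.1 block with less thallium influx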
KCNK3 block: human KCNK3 channel inhibitors, primary screen, CHO cells, FluxOR thallium flux, B-score | actives 0.84% (n = 340,000) | FluxOR fluorescence; stronger effect = lower value | B-score at 10 µM | Potassium channel subfamily K member 3 (Homo sapiens), O14649 | AID 602410, 2012;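 active = B-score under library mean minus 4 SD, starting fluorescence ratio at most library mean plus 5 SD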;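 also: more negative B-score means stronger inhibition of thallium flux through KCNK3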
hERG rescue: hERG rescue from dofetilide block, primary screen, cell-based, CHO-hERG, FluxOR thallium flux, dofetilide IC70 | dofetilide IC70 present | actives 0.51% (n = 310,000) | activation (rescue from dofetilide block), less the hit threshold, % at 10 µM | Voltage-gated inwardly rectifying potassium channel KCNH2 (Homo sapiens), Q12809;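 active = activation above the mean of controls blocked by dofetilide plus 5 SD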;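 also: thallium influx through hERG after potassium depolarization seen as dye fluorescence rise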
KCNQ1 pot: potentiators or activators of KCNQ1 channel, primary screen, cell-based, thallium flux, high-throughput; Potassium voltage-gated channel subfamily KQT member 1 (Homo sapiens), P51787; AID 2648, 2010; B-score at 10 µM; actives 0.35% (n = 310,000); CHO-K1 KCNQ1, thallium flux FluxOR fluorescence; stronger effect = higher value;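 active = fluorescence ratio B-score, a plate-corrected score, at least three library SD, with initial intensity B-score within 5 SD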
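Medium – assay buffer, equal DMSO in all wells · Material – CHO-K1 cell line with stable KCNQ1 potassium channel expression · Signal – kinetic FluxOR thallium fluorescence, 10-s 1-Hz baseline, 110-s post-stimulus read · Compound – single concentration per compound, DMSO matched to controls · Schedule – 37 °C overnight plating, 90-min dark dye load, 20-min compound pretreatment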
KCNK9 block conf: KCNK9 potassium channel inhibitors, confirmation, HEK293 cells, thallium flux, duplicate; shares compounds with KCNK9 inh; FluxOR thallium flux fluorescence; inhibition, % at 10 µM; actives 43% (n = 4,900);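 active = thallium signal inhibited by more than 5 SD of the compound-free buffer control wells, on both duplicate plates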;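 also: 0% = assay buffer control wells without compound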
Kir21 sel: mouse Kir2.1 channel inhibition, confirmation, selectivity assay for KCNK9 modulator project, cell-based, HEK293, thallium flux; shares compounds with KCNK9 inh; Kir2.1 cells, FluxOR thallium flux fluorescence; inhibition, % at 10 µM; actives 4% (n = 4,900);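 active = thallium signal drop more than 5 SD beyond the mean of the no-compound control wells, seen in both duplicate plates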;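 also: signal is fluorescence rise after thallium addition divided by baseline fluorescence; plate controls were assay buffer only for no effect and full block by chlorpromazine control for full effect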
KCNK9 uninduced: thallium flux in non-induced HEK293 cells, confirmation, counter-screen for KCNK9 inhibitor project, cell-based, second counter screen, non-induced KCNK9-HEK293 | shares compounds with KCNK9 inh | FluxOR thallium flux | inhibition, % at 10 µM | actives 40% (n = 4,900);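 active = thallium signal drop beyond 5 SD of the untreated control mean, on both duplicate plates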;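 also: plate controls were buffer only IC0 wells for no effect and SID17386958 at its maximal inhibitory level for full effect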
The depositor's hits bear a star. A selection: hits, their analogues and other compounds. The true share with any hit is near 3.7%.

Cc1cc(C)cc(OCC(=O)O/N=C(\N)c2ccccc2Cl)c1 was read as KCNK9 inh inactive, KCNQ1 inh inactive, Kir21 inh 0.92, KCNK3 block inactive, hERG rescue -6, KCNQ1 pot inactive, KCNK9 block conf inactive, Kir21 sel inactive and KCNK9 uninduced inactive.
`COC(=O)c1ccc(/C=N/N2CCN(Cc3ccc(C)cc3C)CC2)cc1` gave KCNK9 inh inactive, KCNQ1 inh inactive, Kir21 inh 0.19, KCNK3 block inactive, hERG rescue -12, KCNQ1 pot inactive, KCNK9 block conf inactive, Kir21 sel inactive and KCNK9 uninduced inactive.
Screening O=C(Nc1nccs1)C1CCN(S(=O)(=O)c2c(Cl)cccc2Cl)CC1 returned KCNK9 inh -16*, KCNQ1 inh inactive, Kir21 inh -1.2, KCNK3 block inactive, hERG rescue -8, KCNQ1 pot inactive, KCNK9 block conf inactive, Kir21 sel inactive and KCNK9 uninduced inactive.
For CCC(C)(C)n1nnnc1C(c1cccnc1)N1CCN(c2cccc(C(F)(F)F)c2)CC1 (centres undefined) the results were KCNK9 inh -11*, KCNQ1 inh inactive, Kir21 inh -0.78, KCNK3 block inactive, hERG rescue -9, KCNQ1 pot inactive, KCNK9 block conf 32%*, Kir21 sel inactive and KCNK9 uninduced inactive.
`O=C(CC(Nc1ccccc1Cl)C(=O)OCC(=O)c1cccs1)c1ccccc1` (centres undefined) gave KCNK9 inh -9.4*, KCNQ1 inh inactive, Kir21 inh -1.5, KCNK3 block inactive, hERG rescue -10, KCNQ1 pot inactive, KCNK9 block conf 42%*, Kir21 sel inactive and KCNK9 uninduced 28%*.
COc1ccc(Br)cc1C(=O)Nc1cccc(NC(=O)c2ccco2)c1 was read as KCNK9 inh -18*, KCNQ1 inh inactive, Kir21 inh 0.01, KCNK3 block inactive, hERG rescue -21, KCNQ1 pot inactive, KCNK9 block conf 59%*, Kir21 sel inactive and KCNK9 uninduced inactive.
COc1ccccc1CNC(=O)C1CCN(S(=O)(=O)c2ccc3c(c2)OCCCO3)CC1 was read as KCNK9 inh inactive, KCNQ1 inh inactive, Kir21 inh 1.2, KCNK3 block inactive, hERG rescue -5 and KCNQ1 pot inactive.
Screening Cc1ccc(S[C@@H](CCN2CC[C@H](C)CCC2=O)c2ccccc2)cc1 returned KCNK9 inh -9.4*, KCNQ1 inh inactive, Kir21 inh -1.2, KCNK3 block inactive, hERG rescue -7, KCNQ1 pot inactive, KCNK9 block conf 66%*, Kir21 sel inactive and KCNK9 uninduced 34%*.
For COc1ccccc1C1CCN(Cc2ccc(Cl)c(Cl)c2)CC1 the results were KCNK9 inh inactive, KCNQ1 inh inactive, Kir21 inh -0.37, KCNK3 block inactive, hERG rescue -11, KCNQ1 pot inactive, KCNK9 block conf inactive, Kir21 sel inactive and KCNK9 uninduced inactive.
